{"data": "Measurements gathered from unrelated publications", "medium": "Caco-2", "note": "Each line is one published result; the experiments were not run side by side."}
{"SMILES": "COc1cc(Cl)c(C(=O)N[C@@H](CN[C@H]2CC[C@@H](N)CC2)Cc2ccc(C#N)cc2)cc1-c1ccc(CN[C@H](C)c2ccc(C)cc2)o1", "setting": "2 µM, 2 h, pH 7.2", "Papp A→B [×10⁻⁶ cm/s]": 3.9}
{"SMILES": "Cn1c(S)nc2c1c(=O)n(Cc1ccccc1)c(=O)n2C", "setting": "10 µM, 2 h", "Papp A→B [×10⁻⁶ cm/s]": 10}
{"SMILES": "COCCc1ccc(OCC(O)CNC(C)C)cc1 (stereo not shown)", "Papp A→B [×10⁻⁶ cm/s]": 16.6}
{"SMILES": "O=C1C[C@@H](c2ccc(O[C@@H]3O[C@H](CO)[C@@H](O)[C@H](O)[C@H]3O)cc2)Oc2cc(O)ccc21", "setting": "2 h", "Papp A→B [×10⁻⁶ cm/s]": "> 1"}
{"SMILES": "O=C(O)CCc1ccc(Oc2ccc(-c3noc(-c4ccc(O)cc4)n3)cc2)cc1", "setting": "2 h, pH 7.4", "Papp A→B [×10⁻⁶ cm/s]": 18}
{"SMILES": "CNC(=C[N+](=O)[O-])NCCSCc1ccc(CN(C)C)o1", "Papp A→B [×10⁻⁶ cm/s]": 0.4}
{"SMILES": "C=CC(=O)Nc1cc(Nc2nccc(-c3cn(C)c4ccccc34)n2)c(OC)cc1N(C)CCN(C)C", "setting": "pH 7.4", "Papp A→B [×10⁻⁶ cm/s]": 8.64}
{"SMILES": "CC(C)NCC(O)COc1cccc2ccccc12 (stereo not shown)", "setting": "5 µM, 1 h", "Papp A→B [×10⁻⁶ cm/s]": 19.3}
{"SMILES": "COCCc1ccc(OCC(O)CNC(C)C)cc1 (stereo not shown)", "setting": "pH 7.4", "Papp A→B [×10⁻⁶ cm/s]": 73.6}
{"SMILES": "COc1cc(F)ccc1-c1ncnc(Nc2cccc(CS(N)(=O)=O)c2)n1", "setting": "2 µM, 2 h, pH 7.2", "Papp A→B [×10⁻⁶ cm/s]": 2.2}
{"SMILES": "COc1cccc2c(-c3ccccc3)cc(-c3ccc(-c4ccc(C(=O)O)cc4)[nH]3)nc12", "Papp A→B [×10⁻⁶ cm/s]": 2.42}
{"SMILES": "O=C(C1CCCCC1)N1CC(=O)N2CCc3ccccc3C2C1 (stereo not shown)", "Papp A→B [×10⁻⁶ cm/s]": 38.4}
{"SMILES": "Nc1nc2c(ncn2COCCO)c(=O)[nH]1", "setting": "10 µM, 2 h, pH 7.4", "Papp A→B [×10⁻⁶ cm/s]": 0.0803}
{"SMILES": "CC(C)(C)NCC(O)COc1cccc2c1CC(O)C(O)C2 (stereo not shown)", "Papp A→B [×10⁻⁶ cm/s]": 0.0514}
{"SMILES": "Cc1ncsc1-c1ccc(CNC(=O)[C@@H]2C[C@@H](O)CN2C(=O)[C@@H](NC(=O)C2(F)CC2)C(C)(C)C)c(OCCOc2ccc(CN3CCN(c4cc(-c5ccccc5O)nnc4N)CC3)cc2)c1", "setting": "2 h, pH 7.2", "Papp A→B [×10⁻⁶ cm/s]": 2.2}
{"SMILES": "Nc1cc(N2CCCCC2)nc(N)[n+]1[O-]", "setting": "10 µM, 2 h, pH 7.4", "Papp A→B [×10⁻⁶ cm/s]": 4.18}
